Data set [1] can be described thus: folding enthalpy; higher = less favourable; fluorescence melt of hairpins on a sequencing array, two-state fit. The note with it: sodium 0.088 M. In a few lines: (§1)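 Melting temperature and folding enthalpy were obtained by bootstrapped two-state fitting. Fits used Cy3 fluorescence of library hairpins with annealed Cy3 and quencher oligos on a sequenced MiSeq flow cell, imaged in 50 mM Na-HEPES pH 8.0, 25 mM NaCl in 2.5 °C steps up to 60 °C and normalised to pre-quench Cy3 and control constructs. Four replicates were combined by inverse-variance weighting, and fitted temperatures were raised by 9.35 °C to match UV melts.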

Data set [2] can be described thus: melting temperature; fluorescence melt of hairpins on a sequencing array, two-state fit, raised by 9.35 °C to match UV melts. The note with it: sodium 0.088 M. In a few lines:
as §1

The record followed here is the array DNA melting data of Ke et al. (doi:10.1101/2024.01.08.574731).

Regarding GGATTGGGAAACCAGTCC (((.(((....))).))), the folding enthalpy in data set [1] is -31.1 kcal/mol. Further, the Tm in data set [2] was 46.9 °C.
Take GGATTGTCGAAAGACTCC (((..(((....)))))): the folding enthalpy in data set [1] was -16 kcal/mol. The Tm in data set [2] worked out at 30.9 °C.
On to GGATTTGGAAACAGATCC ((((.((....)).)))), for which the folding enthalpy in data set [1] was -30.7 kcal/mol. Besides, the Tm in data set [2] was found to be 41.5 °C.
As to GGATTTGGAAACGAATCC (((((.(....).))))), the folding enthalpy in data set [1] was -34.9 kcal/mol. The Tm in data set [2] worked out at 46.1 °C.
In the same order, the values of GGCAAAACGAAAGTTGCC (((..(((....)))))) are -38.6 kcal/mol and 52.7 °C.
For the sequence GGCAAAGCGAAAGCTGCC (((..(((....)))))), the folding enthalpy in data set [1] was -31.3 kcal/mol. Besides, in data set [2], the Tm turned out to be 58.5 °C.
In the same order, the values of GGCAAAGGAAACTTTACC ((.((((....)))).)) are -27.4 kcal/mol and 30.1 °C.
Regarding GGCAAAGGAAACTTTGCC (((((((....))))))), the folding enthalpy in data set [1] was -40.7 kcal/mol. For the same sequence, the Tm in data set [2] was 62.7 °C.
Regarding GGCAACCCGAAAGGGGCC (((..(((....)))))), the folding enthalpy in data set [1] was -23.8 kcal/mol. For the same sequence, the Tm in data set [2] was 55.4 °C.
Turning to GGCAACCGAAAGGTAGCC (((.(((....))).))), in data set [1], the folding enthalpy was -33.6 kcal/mol. The Tm in data set [2] was found to be 62.4 °C.
On to GGCAACGAAAGTTCGCC ((((((....))).))), for which the folding enthalpy in data set [1] is -22.9 kcal/mol. Further, the Tm in data set [2] is 51.6 °C.
In the same order, the values of GGCAACGAAAGTTCGGCC ((((((....)))..))) are -25.2 kcal/mol and 44.4 °C.
On to GGCAACGAAAGTTGCGCC ((((((....)))..))), for which the folding enthalpy in data set [1] was -7.94 kcal/mol. For the same sequence, the Tm in data set [2] came to 59.2 °C.
Consider GGCAACGGAAACATTGCC (((((.(....).))))), for which the folding enthalpy in data set [1] was -31.6 kcal/mol. Besides, the Tm in data set [2] was found to be 45.1 °C.
Turning to GGCAACGGAAACGTTGTC (.(((((....))))).), the folding enthalpy in data set [1] is -39.2 kcal/mol. The Tm in data set [2] came to 55.9 °C.
Turning to GGCAACTCGAAAGAGGCC (((..(((....)))))), the folding enthalpy in data set [1] was -22.7 kcal/mol. The Tm in data set [2] turned out to be 48.8 °C.
As for GGCAAGGGAAACCCTGCC ((((.((....)).)))), the folding enthalpy in data set [1] is -38.6 kcal/mol. In addition, in data set [2], the Tm came to 53.2 °C.
In the same order, the values of GGCAAGGGAAACTTTGCC (((((.(....).))))) are -37.7 kcal/mol and 50.1 °C.
For GGCAAGTCGAAAGACGCC (((..(((....)))))), the folding enthalpy in data set [1] was -18.2 kcal/mol. For the same sequence, the Tm in data set [2] amounted to 53.1 °C.
Consider GGCAATCCGAAAGGAGCC (((..(((....)))))), for which the folding enthalpy in data set [1] is -23.4 kcal/mol. In data set [2], the Tm was 46.9 °C.
In the same order, the values of GGCAATGAAAATTGCC ((((((....)))))) are -37.5 kcal/mol and 61.4 °C.
The matching figures for GGCAATGGAAACATCGCC (((.(((....))).))): -34.7 kcal/mol and 45.5 °C.
On to GGCAATGGAAACATTGTC (.(((((....))))).), for which the folding enthalpy in data set [1] is -33.5 kcal/mol. In data set [2], the Tm came to 48.4 °C.
In the same order, the values of GGCAATTCGAAAGAAGCC (((..(((....)))))) are -24.7 kcal/mol and 37.8 °C.
Consider GGCACAACGAAAGTTGCC (((..(((....)))))), for which, in data set [1], the folding enthalpy is -16.4 kcal/mol. Further, in data set [2], the Tm is 44.2 °C.
As to GGCACACCGAAAGGTGCC (((..(((....)))))), the folding enthalpy in data set [1] was -14.3 kcal/mol. For the same sequence, in data set [2], the Tm was found to be 52.8 °C.
Take GGCACAGGAAACTGCGCC (((.(((....))).))): in data set [1], the folding enthalpy is -50.8 kcal/mol. Also, in data set [2], the Tm came out at 55.8 °C.
The matching figures for GGCACATCGAAAGATGCC (((..(((....)))))): -14.7 kcal/mol and 42.8 °C.
Turning to GGCACCGAAAGGTCGGCC ((((((....)))..))), the folding enthalpy in data set [1] is -21.8 kcal/mol. Moreover, the Tm in data set [2] was determined as 49.9 °C.
On to GGCACCGAAAGGTCTGCC ((((((....)))..))), for which the folding enthalpy in data set [1] was -22.2 kcal/mol. Besides, in data set [2], the Tm came to 48.4 °C.
Take GGCACCGAAAGGTGTGCC ((((((....)))..))): in data set [1], the folding enthalpy is -16.3 kcal/mol. For the same sequence, in data set [2], the Tm worked out at 55.4 °C.
For the sequence GGCACCGAAAGGTTTGCC ((((((....)))..))), the folding enthalpy in data set [1] was -22.6 kcal/mol. In addition, in data set [2], the Tm stood at 50.6 °C.
The matching figures for GGCACCGGAAACGATGCC ((((.((....)).)))): -43.2 kcal/mol and 52.9 °C.
The matching figures for GGCACCGGAAACGGTACC ((.((((....)))).)): -22.5 kcal/mol and 50.7 °C.
The matching figures for GGCACGCCGAAAGGCGCC (((..(((....)))))): -6.45 kcal/mol and 40.3 °C.
For the sequence GGCACGGGAAACCGTGTC (.(((((....))))).), the folding enthalpy in data set [1] was -34.6 kcal/mol. In addition, in data set [2], the Tm turned out to be 59.2 °C.
In the same order, the values of GGCACTACGAAAGTAGCC (((..(((....)))))) are -11.9 kcal/mol and 39.3 °C.
The matching figures for GGCACTGCGAAAGCAGCC (((..(((....)))))): -8.74 kcal/mol and 35.9 °C.
In the same order, the values of GGCACTGGAAACAGCACC ((..(((....)))..)) are -9.94 kcal/mol and 23.5 °C.
GGCACTGGAAACAGTGTC (.(((((....))))).): in data set [1], the folding enthalpy was -37.8 kcal/mol. Besides, the Tm in data set [2] turned out to be 54.1 °C.
In the same order, the values of GGCAGAGCGAAAGCTGCC (((..(((....)))))) are -28.6 kcal/mol and 61.9 °C.
For GGCAGCGAAAGCTAGGCC ((((((....)))..))), in data set [1], the folding enthalpy was -28.6 kcal/mol. In addition, the Tm in data set [2] stood at 55.3 °C.
For the sequence GGCAGCGAAAGCTGGGCC ((((((....)))..))), in data set [1], the folding enthalpy is -13.1 kcal/mol. Moreover, the Tm in data set [2] stood at 52 °C.
The matching figures for GGCAGCGAAAGCTGTGCC ((((((....)))..))): -13.2 kcal/mol and 51 °C.
In the same order, the values of GGCAGCGGAAACACCGCC (((.(.(....).).))) are -11.1 kcal/mol and 34.9 °C.
For the sequence GGCAGCGGAAACGCTACC ((.((((....)))).)), the folding enthalpy in data set [1] is -22.8 kcal/mol. In addition, the Tm in data set [2] is 54 °C.
With GGCAGGAAACTGCC (((((....))))), in data set [1], the folding enthalpy was -31.6 kcal/mol. Besides, the Tm in data set [2] was 65.6 °C.
In the same order, the values of GGCAGGCCGAAAGGCGCC (((..(((....)))))) are -21.3 kcal/mol and 59.6 °C.
GGCAGTCGAAAGACGCC (((.(((....)))))): the folding enthalpy in data set [1] was -26.6 kcal/mol. Moreover, in data set [2], the Tm came out at 65 °C.
In the same order, the values of GGCAGTTCGAAAGAAGCC (((..(((....)))))) are -16.3 kcal/mol and 34.5 °C.
In the case of GGCATACGAAAGTACGCC (((.(((....))).))), in data set [1], the folding enthalpy is -32.1 kcal/mol. Moreover, the Tm in data set [2] was 51.8 °C.
The matching figures for GGCATAGGAAACTACGCC (((.(((....))).))): -28.2 kcal/mol and 41.1 °C.
In the same order, the values of GGCATATCGAAAGATGCC (((..(((....)))))) are -29 kcal/mol and 50.1 °C.
In the same order, the values of GGCATCCGAAAGGAAGCC (((.(((....))).))) are -42.9 kcal/mol and 59.2 °C.
GGCATCGAAAGATCGCC ((((((....))).))): the folding enthalpy in data set [1] is -24.4 kcal/mol. Moreover, the Tm in data set [2] is 50.4 °C.
Consider GGCATCGAAAGATCGGCC ((((((....)))..))), for which the folding enthalpy in data set [1] is -23.7 kcal/mol. The Tm in data set [2] worked out at 41.1 °C.
In the case of GGCATCGAAAGATGCGCC ((((((....)))..))), in data set [1], the folding enthalpy is -8.72 kcal/mol. Moreover, the Tm in data set [2] is 57.3 °C.
As to GGCATCGGAAACAACGCC (((.(.(....).).))), the folding enthalpy in data set [1] is -9.26 kcal/mol. For the same sequence, in data set [2], the Tm stood at 27.4 °C.
In the same order, the values of GGCATCGGAAACAATGCC (((((.(....).))))) are -30.4 kcal/mol and 46.7 °C.
Turning to GGCATCTCGAAAGAGGCC (((..(((....)))))), in data set [1], the folding enthalpy is -26.6 kcal/mol. Further, the Tm in data set [2] came to 51.2 °C.
In the same order, the values of GGCATTGCGAAAGCAGCC (((..(((....)))))) are -16.4 kcal/mol and 50.7 °C.
The matching figures for GGCATTGGAAACGATGTC (.(((.(....).))).): -25.7 kcal/mol and 35.1 °C.
The matching figures for GGCCAAGCGAAAGCTGCC (((..(((....)))))): -21.7 kcal/mol and 54.3 °C.
Consider GGCCACGAAAGTGAGCC ((((((....))).))), for which, in data set [1], the folding enthalpy is -27.1 kcal/mol. Also, the Tm in data set [2] was 65.8 °C.
The matching figures for GGCCACGAAAGTGAGGCC ((((((....)))..))): -26.9 kcal/mol and 58.3 °C.
Consider GGCCACGAAAGTGCGCC ((((((....))).))), for which the folding enthalpy in data set [1] is -32.8 kcal/mol. Further, the Tm in data set [2] was found to be 63.6 °C.
In the same order, the values of GGCCACGAAAGTGCTGCC ((((((....)))..))) are -20.4 kcal/mol and 48.8 °C.
The matching figures for GGCCACGGAAACATGGCC (((((.(....).))))): -49.2 kcal/mol and 53.3 °C.
As for GGCCACGGAAACGCAGCC (((..((....))..))), the folding enthalpy in data set [1] was -20.5 kcal/mol. Further, in data set [2], the Tm stood at 39.5 °C.
Consider GGCCAGAAATGGCC (((((....))))), for which the folding enthalpy in data set [1] was -29 kcal/mol. The Tm in data set [2] is 67.5 °C.
Turning to GGCCAGCCGAAAGGCGCC (((..(((....)))))), the folding enthalpy in data set [1] is -13.4 kcal/mol. The Tm in data set [2] amounted to 55.1 °C.
GGCCAGGGAAACCTAGCC (((.(((....))).))): the folding enthalpy in data set [1] is -28.4 kcal/mol. Also, the Tm in data set [2] amounted to 43.2 °C.
In the same order, the values of GGCCATCCGAAAGGAGCC (((..(((....)))))) are -20.1 kcal/mol and 42.8 °C.
